Data reported in ChEMBL document CHEMBL2385062, “Metabolism of a potent neuroprotective hydrazide” (Bioorg Med Chem, 2013).
Blank lines part the entries; values can stand above or below the molecule they belong to.

Experiments:
[1] = tested on: HT-22; assay: Neuroprotective activity in mouse HT22 cells assessed as reduction in glutamate-induced oxidative stress incubated for 30 mins prior to glutamate-challenge measured after 20 hrs by MTT assay
[2] = Neuroprotective activity in human MC65 cells expressing C-terminal 99 amino acids from […] assessed as reduction in intracellular amyloid beta toxicity after 4 days by MTT assay; format: functional, cell-based; conditions: MC65, 96 h
In short: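 MC65 cells from confluent cultures were plated at 4 × 10⁵ per 35 mm dish with compounds. Tetracycline was kept present (no induction) or omitted (APP-C99 induced). After 4 days, viability was read by MTT and expressed relative to plus-tetracycline controls. EC50 was calculated from concentration–response curves.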

[3] = Neuroprotective activity in rat primary cortical neurons assessed as reduction in trophic factor withdrawal after 2 days by fluorescent live-dead assay; format: functional, cell-based; conditions: cerebral cortex neuron
In short: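 Cortical neurons from E18 rat embryos were plated at low density (1 × 10⁶ per 35 mm dish) in serum-free DMEM/F12 with N2 supplement plus compounds. After 2 days, viability was scored with a fluorescent live-dead assay as the percentage of input cells surviving. EC50 was derived from the concentration–response curves.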

[4] = tested on: Plasma; assay: Drug metabolism in mouse plasma assessed as formation of 2,4-dimethylaniline at 5 uM by LC/MS/MS analysis; format: ADME, cell-free
[5] = Drug metabolism in mouse liver microsomes assessed as formation of 2,4-dimethylaniline at 5 uM by LC/MS/MS analysis; format: ADME, Microsome
In short: (§1)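 Parent at 5 µM was incubated with human or mouse liver microsomes, then extracted with ethyl acetate at zero time or after 5 min. Extracts were separated on a C18 reverse-phase HPLC column and analysed by LC/MS/MS in positive mode over m/z 50–1000. Metabolites were characterised from EPI-scan product ion spectra and CID pathways.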

[6] = Half life in BALB/c mouse blood at 20 mg/kg, orally administered in corn oil by LC/MS/MS analysis; conditions: po
[7] = tested on: Liver microsomes; assay: Drug metabolism in human liver microsomes assessed as formation of (E)-N-(2,4-dimethylphenyl)-2,2,2-trifluoro-N'-(3-hydroxybenzyli-dene)acetohydrazide at 5 uM by LC/MS/MS analysis; format: ADME, Microsome
In short: as §1

[8] = Drug metabolism in mouse liver microsomes assessed as (E)-N'-(3,4-dihydroxybenzylidene)-N-(2,4-dimethylphenyl)-2,2,2-trifluoroacetohydrazide retention time at 5 uM by LC/MS/MS analysis; format: ADME, Microsome
In short: as §1

[9] = Drug metabolism in mouse liver microsomes assessed as formation of 2,4-dimethylhydrazine at 5 uM by LC/MS/MS analysis; format: ADME, Microsome
In short: as §1

[10] = Half life in BALB/c mouse brain at 20 mg/kg, orally administered in corn oil by LC/MS/MS analysis; conditions: po
[11] = tested on: Liver microsomes; assay: Drug metabolism in human liver microsomes assessed as retention time at 5 uM by LC/MS/MS analysis; format: ADME, Microsome
In short: as §1

[12] = tested on: Liver microsomes; assay: Drug metabolism in human liver microsomes assessed as formation of 3-methoxy benzaldehyde at 5 uM by LC/MS/MS analysis; format: ADME, Microsome
In short: as §1

[13] = tested on: Plasma; assay: Drug metabolism in mouse plasma assessed as formation of 2,4-dimethylhydrazine at 5 uM by LC/MS/MS analysis; format: ADME, cell-free
[14] = tested on: Blood; assay: Drug metabolism in BALB/c mouse blood assessed as (E)-N-(2,4-dimethylphenyl)-2,2,2-trifluoro-N'-(3-hydroxybenzyli-dene)acetohydrazide retention time at 20 mg/kg, iv administered in corn oil by LC/MS/MS analysis; format: ADME, organism-based; design: dose 20 mg/kg, route intravenous; conditions: in vivo
In short: (§2)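 Mice received parent at 20 mg/kg iv, and blood was sampled 20 min later. Metabolites were identified by the same ethyl acetate extraction and LC/MS/MS workflow as for microsomes, using a polar reverse-phase column. Mass shifts were assigned to biotransformations.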

[15] = tested on: Liver microsomes; assay: Drug metabolism in human liver microsomes assessed as formation of (E)-2,2,2-trifluoro-N-(4-(hydroxymethyl)-2-methylphenyl)-N'-(3-methoxybenzylidene)acetohydrazide at 5 uM by LC/MS/MS analysis; format: ADME, Microsome
In short: as §1

[16] = Drug metabolism in mouse liver microsomes assessed as (E)-N-(2,4-dimethylphenyl)-2,2,2-trifluoro-N'-(3-hydroxybenzyli-dene)acetohydrazide retention time at 5 uM by LC/MS/MS analysis; format: ADME, Microsome
In short: as §1

[17] = Drug metabolism in mouse liver microsomes assessed as metabolite M5 retention time at 5 uM by LC/MS/MS analysis; format: ADME, Microsome
In short: as §1

[18] = tested on: Blood; assay: Drug metabolism in BALB/c mouse blood assessed as metabolite BM2 retention time at 20 mg/kg, iv administered in corn oil by LC/MS/MS analysis; format: ADME, organism-based; design: dose 20 mg/kg, route intravenous; conditions: in vivo
In short: as §2

[19] = tested on: Liver microsomes; assay: Drug metabolism in human liver microsomes assessed as formation of 2,4-dimethylaniline at 5 uM by LC/MS/MS analysis; format: ADME, Microsome
In short: as §1

[20] = Drug metabolism in mouse liver microsomes assessed as metabolite M4 retention time at 5 uM by LC/MS/MS analysis; format: ADME, Microsome
In short: as §1

[21] = tested on: Plasma; assay: Drug metabolism in mouse plasma assessed as formation of 3-methoxy benzaldehyde at 5 uM by LC/MS/MS analysis; format: ADME, cell-free
[22] = Half life in mouse liver microsomes at 5 uM by LC/MS/MS analysis in presence of NADPH; format: ADME, Microsome
In short: (§3)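 Test compound at 5 µM was incubated at 37 °C with 0.5 mg/mL liver microsomes (human or mouse) in 5 mM phosphate buffer, pH 7.3, with or without 1 mM NADPH. Heat-inactivated microsomes (98 °C, 10 min) served as controls. At 0.1, 2, 5, 10 and 20 min, reactions were stopped with three volumes of ethyl acetate and centrifuged. Parent disappearance in the supernatant was followed by LC/MS/MS.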

[23] = Drug metabolism in mouse liver microsomes assessed as (E)-2,2,2-trifluoro-N-(4-(hydroxymethyl)-2-methylphenyl)-N'-(3-methoxybenzylidene)acetohydrazide retention time at 5 uM by LC/MS/MS analysis; format: ADME, Microsome
In short: as §1

[24] = Drug metabolism in mouse liver microsomes assessed as formation of 3-methoxy benzaldehyde at 5 uM by LC/MS/MS analysis; format: ADME, Microsome
In short: as §1

[25] = Drug metabolism in mouse liver microsomes assessed as retention time at 5 uM by LC/MS/MS analysis; format: ADME, Microsome
In short: as §1

[26] = tested on: Liver microsomes; assay: Drug metabolism in human liver microsomes assessed as formation of 2,4-dimethylhydrazine at 5 uM by LC/MS/MS analysis; format: ADME, Microsome
In short: as §1

[27] = tested on: Blood; assay: Drug metabolism in BALB/c mouse blood assessed as retention time at 20 mg/kg, iv administered in corn oil by LC/MS/MS analysis; format: ADME, organism-based; design: dose 20 mg/kg, route intravenous; conditions: in vivo
In short: as §2

[28] = Half life in human liver microsomes at 5 uM by LC/MS/MS analysis in presence of NADPH; format: ADME, Microsome
In short: as §3

[29] = tested on: Blood; assay: Drug metabolism in BALB/c mouse blood assessed as metabolite BM1 retention time at 20 mg/kg, iv administered in corn oil by LC/MS/MS analysis; format: ADME, organism-based; design: dose 20 mg/kg, route intravenous; conditions: in vivo
In short: as §2

- EC50 [3]: 31 nM
Structure (SMILES): Cc1ccc(N(/N=C/c2ccc(O)c(O)c2)C(=O)C(F)(F)F)c(C)c1
- EC50 [1]: 1000 nM
- EC50 [2]: 34 nM

- Drug metabolism [4]: Not Active
- Drug metabolism [5]: Not Active
- half-life [6]: 2.5 h
- Drug metabolism [7]: Active
- Retention_time [8]: 7.6 min
- Drug metabolism [9]: Not Active
- half-life [10]: 2.5 h
- Retention_time [11]: 10.97 min
- Drug metabolism [12]: Not Active
- Drug metabolism [13]: Not Active
- Retention_time [14]: 8.04 min
- Drug metabolism [15]: Active
- Retention_time [16]: 8.36 min
- Retention_time [17]: 6.82 min
- Retention_time [18]: 5.54 min
- Drug metabolism [19]: Not Active
- Retention_time [20]: 5.96 min
- Drug metabolism [21]: Not Active
- half-life at 5 µM [22]: < 4 min
- Retention_time [23]: 7.86 min
- EC50 [3]: 33 nM
- Drug metabolism [24]: Not Active
- Retention_time [25]: 9.49 min
- Drug metabolism [26]: Not Active
- Retention_time [27]: 9.27 min
- half-life at 5 µM [28]: 4.5 min
- Retention_time [29]: 5.35 min
Structure (SMILES): COc1cccc(/C=N/N(C(=O)C(F)(F)F)c2ccc(C)cc2C)c1 [J147]
- EC50 [1]: 20 nM
- EC50 [2]: 11 nM

- EC50 [3]: 12 nM
Structure (SMILES): Cc1ccc(N(/N=C/c2cccc(O)c2)C(=O)C(F)(F)F)c(C)c1
- EC50 [1]: 185 nM
- EC50 [2]: 78 nM

- EC50 [3]: 320 nM
Structure (SMILES): COc1cccc(/C=N/N(C(=O)C(F)(F)F)c2ccc(CO)cc2C)c1
- EC50 [1]: 180 nM
- EC50 [2]: 92 nM
